Format in all cases: functional, organism-based
What all share (conditions): Enterovirus C

In one assay the test system is Poliovirus 1. The assay is described as follows: Antiviral activity against Poliovirus Sabin 1 infected in human HeLa cells assessed as reduction in virus-induced cytopathic effect after 72 hrs by crystal violet staining-based assay. A digest of the protocol: (§1)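 HeLa cells grown in MEM-10% FBS, seeded at 2x10^5 cells/mL in MEM-2% FBS and preincubated 24 h at 37°C, 5% CO2. Compound and virus were cross-titrated […] compound in 0.5 log10 steps (7-point curves), with duplicate wells and three replicate tests per virus. After 72 h at 37°C, cells were crystal violet stained and read at 590 nm. EC50 came from a four-parameter fit; if all virus dilutions gave >80% monolayer destruction, the value was […].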
A general note: Damage to the host cells serves as the signal in cytopathic effect assays.

A further assay deals with Poliovirus 3. Kind of assay: Antiviral activity against Poliovirus Sabin 3 infected in human HeLa cells assessed as reduction in virus-induced cytopathic effect after 72 hrs by crystal violet staining-based assay. The essentials: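 HeLa cells grown in MEM-10% FBS, seeded at 2x10^5 cells/mL in MEM-2% FBS and held 24 h at 37°C, 5% CO2. Compound and virus were cross-titrated together on the cells starting at 10 µM compound, in 0.5 log10 steps, duplicate wells, three replicate tests per virus. Incubated 72 h at 37°C, stained with crystal violet, A590 read. EC50 from four-parameter fit.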

Another assay relates to Poliovirus 2. Kind of assay: Antiviral activity against Poliovirus Sabin 2 infected in human HeLa cells assessed as reduction in virus-induced cytopathic effect after 72 hrs by crystal violet staining-based assay. A digest of the protocol:
as §1

The term EC50 denotes the concentration giving half of the maximal effect. `Cc1ccc(C(=O)CCCCSc2ccc(C3=N[C@H](C)CO3)cc2)s1`: the EC50 in the assay on Poliovirus 1 was determined as 169 nM; in the assay on Poliovirus 3 it was 530 nM; in the assay with Poliovirus 2, 302 nM.

Take `Cc1ccc(C(=O)CCCC[S+]([O-])c2ccc(C3=NCCO3)cc2)s1` (racemic): the EC50 with Poliovirus 1, in the assay with Poliovirus 3 and with Poliovirus 2 was over 10000 nM in each case.

With `Cc1ccc(C(=O)CCCCOc2ccc(C3=N[C@H](C)CO3)cc2)s1`, the EC50 is over 100000 nM in the assay with Poliovirus 1, 1320 nM with Poliovirus 3 and 417 nM in the assay with Poliovirus 2.

For `Cc1ccc(C(=O)CCCCCc2ccc(C3=NCCO3)cc2)s1`, the values for the EC50 in the assay on Poliovirus 1, with Poliovirus 3 and in the assay with Poliovirus 2 were over 10000 nM, 9070 nM and 9270 nM, respectively.

`Cc1ccc(C(=O)CCCCS(=O)(=O)c2ccc(C3=NCCO3)cc2)s1`: the EC50 in the assay on Poliovirus 1, in the assay with Poliovirus 3 and with Poliovirus 2 was over 10000 nM each time.

As to `N#Cc1ccc(NC(=O)c2cc3n(n2)C(C(F)(F)F)CC(c2cccs2)N3)cc1` (stereo unspecified), the EC50 in the assay with Poliovirus 1 came out at 10 nM; in the assay with Poliovirus 3, 218 nM; in the assay on Poliovirus 2, 26 nM.

`Cc1ccc(C(=O)CCCC#Cc2ccc(C3=NCCO3)cc2)s1`: the EC50 was over 10000 nM with Poliovirus 1, 9160 nM in the assay with Poliovirus 3 and 9090 nM in the assay with Poliovirus 2.

Take `Cc1ccc(C(=O)c2cccc(CSc3ccc(C4=NCCO4)cc3)c2)s1`: the EC50 with Poliovirus 1, in the assay on Poliovirus 3 and in the assay on Poliovirus 2 was over 10000 nM in each case.

In the case of `COc1ccc(OCc2ccc(COc3c(Cl)cccc3Cl)cc2)c(Cl)c1`, the EC50 in the assay with Poliovirus 1 came to 17 nM; in the assay with Poliovirus 3, 20 nM; in the assay on Poliovirus 2 it was 16 nM.

As for `Cc1ccc(C(=O)c2cccc(COc3ccc(C4=NCCO4)cc3)c2)s1`, the EC50 with Poliovirus 1, with Poliovirus 3 and in the assay with Poliovirus 2 was over 10000 nM throughout.

As for `C#CC[C@@H](C(=O)N[C@H](/C=C/C(=O)OCC)C[C@@H]1CCNC1=O)n1cccc(NC(=O)c2cc(C)on2)c1=O` [IMOCITRELVIR], the results for the EC50 in the assay with Poliovirus 1, with Poliovirus 3 and in the assay on Poliovirus 2 were 173 nM, 137 nM and 305 nM, respectively.

Consider `CCOC(=O)c1ccc(OCCC2CCN(c3ccc(C)nn3)CC2)cc1` [PIRODAVIR], for which the values for the EC50 with Poliovirus 1, in the assay on Poliovirus 3 and in the assay with Poliovirus 2 were 4.5 nM, 8 nM and 5 nM, respectively.

Values taken from ChEMBL document CHEMBL4371031, “In Vitro Antiviral Activity of New Oxazoline Derivatives as Potent Poliovirus Inhibitors” (J Med Chem, 2019).
